Source: ChEMBL document CHEMBL3877273, “Synthesis and evaluation of N-substituted 2-amino-4,5-diarylpyrimidines as selective adenosine A1 receptor antagonists” (Eur J Med Chem, 2017)
pEC50, pIC50, pKi: −log10 of the molar value.

How the values were obtained:
Adenosine receptor A1 [1] = biological target: T1, Adenosine receptor A1 (Homo sapiens, UniProt P30542); assay: Displacement of [3H]DPCPX from recombinant human adenosine A1 receptor expressed in CHO cell membranes after 1 hr by beta scintillation counting method
T1 sequence (P30542 whole entry): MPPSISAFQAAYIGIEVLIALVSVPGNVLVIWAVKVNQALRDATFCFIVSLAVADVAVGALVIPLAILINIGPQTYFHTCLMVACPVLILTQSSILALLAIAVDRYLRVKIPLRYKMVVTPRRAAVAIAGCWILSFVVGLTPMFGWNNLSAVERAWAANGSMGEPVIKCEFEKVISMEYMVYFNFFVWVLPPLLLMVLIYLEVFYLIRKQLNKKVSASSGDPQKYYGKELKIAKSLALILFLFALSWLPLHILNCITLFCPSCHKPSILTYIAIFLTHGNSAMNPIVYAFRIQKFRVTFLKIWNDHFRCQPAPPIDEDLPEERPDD

Adenosine receptor A2b = biological target: T2, Adenosine receptor A2b (Homo sapiens, UniProt P29275); assay: Displacement of [3H]PSB603 from recombinant human adenosine A2B receptor expressed in CHO cell membranes after 1 hr by beta scintillation counting method
T2 sequence (P29275 whole entry): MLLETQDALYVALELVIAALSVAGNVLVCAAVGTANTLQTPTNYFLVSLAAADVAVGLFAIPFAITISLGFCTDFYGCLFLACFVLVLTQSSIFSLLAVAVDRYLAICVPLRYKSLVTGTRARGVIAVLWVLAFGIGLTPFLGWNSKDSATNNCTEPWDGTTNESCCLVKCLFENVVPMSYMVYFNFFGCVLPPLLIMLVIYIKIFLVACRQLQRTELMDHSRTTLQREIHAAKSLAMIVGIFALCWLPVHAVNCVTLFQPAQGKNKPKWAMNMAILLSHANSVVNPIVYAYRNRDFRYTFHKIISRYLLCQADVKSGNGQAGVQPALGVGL

[2] = biological target: T3, Adenosine receptor A3 (Homo sapiens) (UniProt P0DMS8); assay: Displacement of [3H]PSB11 from recombinant human adenosine A3 receptor expressed in CHO cell membranes at 1 uM after 1 hr by […] method relative to control
T3 sequence (whole entry): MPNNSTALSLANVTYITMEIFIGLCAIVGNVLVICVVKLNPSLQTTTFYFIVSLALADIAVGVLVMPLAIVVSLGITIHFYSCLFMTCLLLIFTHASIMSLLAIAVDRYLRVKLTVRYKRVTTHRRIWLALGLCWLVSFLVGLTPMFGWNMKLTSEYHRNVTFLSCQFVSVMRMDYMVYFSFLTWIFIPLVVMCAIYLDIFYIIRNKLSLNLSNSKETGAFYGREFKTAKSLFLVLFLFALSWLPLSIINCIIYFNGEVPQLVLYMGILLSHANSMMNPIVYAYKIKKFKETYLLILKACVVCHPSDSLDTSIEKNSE

[3] = biological target: T4, Adenosine receptor A2b (Homo sapiens) (UniProt P29275); assay: Displacement of [3H]PSB603 from recombinant human adenosine A2B receptor expressed in CHO cell membranes at 1 uM after 1 hr by beta scintillation counting method relative to control
T4 sequence (whole entry): T2 sequence (P29275 whole entry)

Adenosine receptor A1 [4] = biological target: T1, Adenosine receptor A1; assay: Inverse agonist activity at recombinant human adenosine A1 receptor expressed in CHO cell membranes assessed as […] of [35S]GTPgammaS binding preincubated for 30 mins followed by [35S]GTPgammaS addition measured after 90 mins by beta scintillation counting method; assay type: functional
Adenosine receptor A2a [5] = biological target: T5, Adenosine receptor A2a (Homo sapiens, UniProt P29274); assay: Displacement of [3H]ZM241385 from recombinant human adenosine A2A receptor expressed in HEK293 cell membranes at 1 uM after 2 hrs by beta scintillation counting method relative to control
T5 sequence (P29274 whole entry): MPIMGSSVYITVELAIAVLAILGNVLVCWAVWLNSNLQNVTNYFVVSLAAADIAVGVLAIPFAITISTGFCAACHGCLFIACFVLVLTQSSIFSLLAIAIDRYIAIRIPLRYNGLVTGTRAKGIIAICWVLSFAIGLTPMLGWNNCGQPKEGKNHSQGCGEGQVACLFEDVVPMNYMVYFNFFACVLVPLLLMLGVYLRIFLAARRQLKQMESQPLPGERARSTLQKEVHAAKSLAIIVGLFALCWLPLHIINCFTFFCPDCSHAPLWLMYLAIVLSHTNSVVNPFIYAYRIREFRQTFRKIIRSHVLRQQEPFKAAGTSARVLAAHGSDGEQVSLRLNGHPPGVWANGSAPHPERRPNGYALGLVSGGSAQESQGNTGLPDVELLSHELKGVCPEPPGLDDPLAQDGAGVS
Summary of the method: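 Single-concentration screen on membranes from HEK293 cells stably expressing human A2A receptor. Test ligand at 1 µM, measured against specific [3H]ZM241385 binding and given as % displacement. Two independent experiments (n = 2), each value reported.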

Adenosine receptor A2a [6] = biological target: T5, Adenosine receptor A2a; assay: Displacement of [3H]ZM241385 from recombinant human adenosine A2A receptor expressed in HEK293 cell membranes after 2 hrs by beta scintillation counting method
Summary of the method: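 Membranes from HEK293 cells stably expressing human A2A receptor were used in radioligand competition with [3H]ZM241385. Ki was reported as mean ± SEM, n = 3.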

SMILES	pKi (Adenosine receptor A1 [1])	pKi (Adenosine receptor A2a [6])	also measured
Cc1cccc(-c2cnc(N)nc2-c2ccccc2)c1	6.69	–	–
O[C@H]1CC[C@H](Nc2ncc(-c3ccc4ccccc4c3)c(-c3ccccc3)n2)CC1	–	–	pIC50 (Adenosine receptor A2b): 6.00; inhibition [2]: 9%; inhibition [3]: 48%; pEC50 (Adenosine receptor A1 [4]): 6.78
Nc1ncc(-c2ccc(Cl)c(Cl)c2)c(-c2ccccc2)n1	7.42	–	inhibition (Adenosine receptor A2a [5]): 41%
COc1ccc(-c2cnc(N)nc2-c2ccccc2)cc1Cl	7.02 to 7.52	6.60	–
COc1ccc(-c2cnc(N)nc2-c2ccccc2)cc1OC	6.98	–	–
O[C@H]1CC[C@H](Nc2ncc(-c3ccnc(C4CC4)c3)c(-c3ccccc3)n2)CC1	8.97	7.19	–
CCCC(=O)Nc1ncc(-c2cccc(Cl)c2)c(-c2ccccc2)n1	6.97	–	–
Nc1ncc(-c2cccc(O)c2)c(-c2ccccc2)n1	6.84	–	–
Clc1cccc(-c2cnc(NC3CCCC3)nc2-c2ccccc2)c1	7.03	–	inhibition (Adenosine receptor A2a [5]): 23%
Nc1ncc(-c2ccnc(C3CC3)c2)c(-c2ccccc2)n1	8.75	7.44	–
Nc1ncc(-c2cccc(C(F)(F)F)c2)c(-c2ccccc2)n1	7.85	7.01	–
Nc1ncc(-c2ccc(O)cc2)c(-c2ccccc2)n1	8.85	8.89	–
OCCCCNc1ncc(-c2cccc(Cl)c2)c(-c2ccccc2)n1	6.89	–	inhibition (Adenosine receptor A2a [5]): 13%
Nc1ncc(-c2ccncc2)c(-c2ccccc2)n1	7.77	6.97	–
Oc1ccc(-c2cnc(N[C@H]3CC[C@H](O)CC3)nc2-c2ccccc2)cc1Cl	–	8.14	–
OCCNc1ncc(-c2cccc(Cl)c2)c(-c2ccccc2)n1	6.74	–	–
Nc1ncc(-c2ccc(F)cc2)c(-c2ccccc2)n1	6.80	–	–
Nc1ncc(-c2cccc(Cl)c2)c(-c2ccccc2)n1	7.26	6.92	–
Nc1ncc(-c2ccc(O)c(O)c2)c(-c2ccccc2)n1	7.92	8.33	–
Nc1ncc(-c2ccc(O)c(Cl)c2)c(-c2ccccc2)n1	9.34	8.89	–
O[C@H]1CC[C@H](Nc2ncc(-c3cccc(Cl)c3)c(-c3ccccc3)n2)CC1	7.52	–	inhibition (Adenosine receptor A2a [5]): 1.4%; inhibition [2]: 3%; inhibition [3]: 27%; pEC50 (Adenosine receptor A1 [4]): 6.56
COc1cccc(-c2cnc(N)nc2-c2ccccc2)c1	7.27	6.81	–
Nc1ncc(-c2ccc3ccccc3c2)c(-c2ccccc2)n1	7.74	6.89	–
OCCCNc1ncc(-c2cccc(Cl)c2)c(-c2ccccc2)n1	7.23	–	inhibition (Adenosine receptor A2a [5]): 9.5%
